Results: paper PMC9073044 (Saudi Journal of Biological Sciences, 2021)
Where a name gives a salt, the structure may show the parent alone. Blank lines part the entries; values can stand above or below the molecule they belong to.

Tests used:
[1] = Caco-2 cells monolayer transport study; assay type: in vitro ADME; details: human
Procedure, shortened: (§1)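 Caco-2 cells seeded at 1 × 10^5/cm2 on 0.33 cm2 transwell inserts and grown 21 days in DMEM with 20% FBS; TEER >300 Ω•cm2. Monolayers were preincubated 30 min in 37 ℃ HBSS with 10 mM HEPES. Test compound at 12, 120 and 1200 μg/mL was run bidirectionally, ± GF120918, for 2 h. […] Lucifer yellow (20 μg/mL, AP→BL, fluorescence) checked tight junctions.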

rats intestine = assay: In-situ single-pass intestinal perfusion; assay type: in vivo, SD rats
Caco-2 cells = assay: Cytotoxicity by MTT assay; assay type: cell-based; details: lamivudine 12, 120 and 1200 μg/mL, 24 h
Procedure, shortened: (§2)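 MTT assay: Caco-2 cells seeded at 5 × 10^3 per well in 96-well plates and incubated 24 h. Medium was replaced with test compound (12, 120 or 1200 μg/mL) for 24 h. MTT was then added for 4 h, the supernatant removed, formazan dissolved in DMSO, and absorbance read at 630 nm.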

[2] = Cytotoxicity by MTT assay; assay type: cell-based; details: human, Caco-2 cells
Procedure, shortened: as §2

Caco-2 cells monolayer = Caco-2 cells monolayer transport study; assay type: in vitro ADME
Procedure, shortened: as §1

[3] = ref Du et al., 2019, Yuen et al., 1995; cited from earlier work
human DNA polymerase = details: ref Reis et al., 2013; cited from earlier work
[4] = Caco-2, with GF120918 (elacridar), 10 μM

Molecule: Nc1nc2c(ncn2COCCO)c(=O)[nH]1 [Acyclovir]
- Papp A→B at 2 h ([1]; Caco-2): 0.081 ± 0.011 ×10⁻⁶ cm/s

Molecule: Lucifer yellow
- %lucifer yellow (Caco-2 cells monolayer; lucifer yellow 20 μg/mL, AP-BL, without GF120918, 2 h): 0.81 ± 0.03%

Molecule: C[C@H]1O[C@@H](O[C@H]2[C@@H](O)C[C@H](O[C@H]3[C@@H](O)C[C@H](O[C@H]4CC[C@@]5(C)[C@H](CC[C@@H]6[C@@H]5C[C@@H](O)[C@]5(C)[C@@H](C7=CC(=O)OC7)CC[C@]65O)C4)O[C@@H]3C)O[C@@H]2C)C[C@H](O)[C@@H]1O [Digoxin]
- Papp A→B at 2 h ([1]; Caco-2): 0.09 ± 0.005 ×10⁻⁶ cm/s
- Papp B→A at 2 h, 30 μg/mL ([1]; Caco-2): 11.9 ± 0.312 ×10⁻⁶ cm/s
- efflux ratio at 2 h, 30 μg/mL ([1]; Caco-2): 133
- Papp A→B at 2 h, 30 μg/mL [1, 4]: 3.59 ± 0.128 ×10⁻⁶ cm/s
- Papp B→A at 2 h, 30 μg/mL [1, 4]: 5.15 ± 0.058 ×10⁻⁶ cm/s
- efflux ratio at 2 h, 30 μg/mL [1, 4]: 1.43

Further lines, with some results ahead:

- permeability in BCS (rats intestine; from Peff in SPIP): moderate permeability
- permeability in BCS (Caco-2 cells monolayer; from Papp on Caco-2 cells monolayer, between high- and low-permeability controls): moderate-permeability
- Papp A→B at 2 h, 12 μg/mL ([1]; Caco-2): 0.296 ± 0.005 ×10⁻⁶ cm/s
- Papp A→B at 2 h, 120 μg/mL ([1]; Caco-2): 0.297 ± 0.015 ×10⁻⁶ cm/s
- Papp A→B at 2 h, 1200 μg/mL ([1]; Caco-2): 0.285 ± 0.011 ×10⁻⁶ cm/s
- Papp B→A at 2 h, 12 μg/mL ([1]; Caco-2): 0.788 ± 0.044 ×10⁻⁶ cm/s
- Papp B→A at 2 h, 120 μg/mL ([1]; Caco-2): 0.77 ± 0.027 ×10⁻⁶ cm/s
- Papp B→A at 2 h, 1200 μg/mL ([1]; Caco-2): 0.737 ± 0.009 ×10⁻⁶ cm/s
- Papp A→B at 2 h, 12 μg/mL [1, 4]: 0.307 ± 0.008 ×10⁻⁶ cm/s
- Papp A→B at 2 h, 120 μg/mL [1, 4]: 0.322 ± 0.007 ×10⁻⁶ cm/s
- Papp A→B at 2 h, 1200 μg/mL [1, 4]: 0.293 ± 0.004 ×10⁻⁶ cm/s
- Papp B→A at 2 h, 12 μg/mL [1, 4]: 0.548 ± 0.011 ×10⁻⁶ cm/s
- Papp B→A at 2 h, 120 μg/mL [1, 4]: 0.519 ± 0.008 ×10⁻⁶ cm/s
- Papp B→A at 2 h, 1200 μg/mL [1, 4]: 0.531 ± 0.012 ×10⁻⁶ cm/s
Molecule: Nc1ccn([C@@H]2CS[C@H](CO)O2)c(=O)n1 [Lamivudine]
- growth ability of Caco-2 cells (Caco-2 cells): did not significantly affect
- viability at 24 h, 1200 μg/mL [2]: > 80%
- bioavailability [3]: exceed 80%
- affinity in human DNA polymerase (human DNA polymerase): low affinity

- Peff (rats intestine; control drugs, perfusion concentration 120 μg/mL, mean ± SD, n = 6): 6.13 ± 2.49 ×10^-5 cm/s
- Papp A→B at 2 h ([1]; Caco-2): 16 ± 0.652 ×10⁻⁶ cm/s
Molecule: COCCc1ccc(OCC(O)CNC(C)C)cc1 (stereo not shown) [Metoprolol tartrate]
